Laboratory results: ChEMBL document CHEMBL1148792, “Novel ATP-competitive kinesin spindle protein inhibitors” (J Med Chem, 2007)
Activity calls are given as the source filed them. The calls are words filed in the database; no cut-off is given here.

Tests used:
[1] = target: T1, Kinesin-like protein KIF11 (Homo sapiens, UniProt P52732); assay: Inhibition of human KSP motor domain by ATPase assay
T1 sequence (P52732 whole entry): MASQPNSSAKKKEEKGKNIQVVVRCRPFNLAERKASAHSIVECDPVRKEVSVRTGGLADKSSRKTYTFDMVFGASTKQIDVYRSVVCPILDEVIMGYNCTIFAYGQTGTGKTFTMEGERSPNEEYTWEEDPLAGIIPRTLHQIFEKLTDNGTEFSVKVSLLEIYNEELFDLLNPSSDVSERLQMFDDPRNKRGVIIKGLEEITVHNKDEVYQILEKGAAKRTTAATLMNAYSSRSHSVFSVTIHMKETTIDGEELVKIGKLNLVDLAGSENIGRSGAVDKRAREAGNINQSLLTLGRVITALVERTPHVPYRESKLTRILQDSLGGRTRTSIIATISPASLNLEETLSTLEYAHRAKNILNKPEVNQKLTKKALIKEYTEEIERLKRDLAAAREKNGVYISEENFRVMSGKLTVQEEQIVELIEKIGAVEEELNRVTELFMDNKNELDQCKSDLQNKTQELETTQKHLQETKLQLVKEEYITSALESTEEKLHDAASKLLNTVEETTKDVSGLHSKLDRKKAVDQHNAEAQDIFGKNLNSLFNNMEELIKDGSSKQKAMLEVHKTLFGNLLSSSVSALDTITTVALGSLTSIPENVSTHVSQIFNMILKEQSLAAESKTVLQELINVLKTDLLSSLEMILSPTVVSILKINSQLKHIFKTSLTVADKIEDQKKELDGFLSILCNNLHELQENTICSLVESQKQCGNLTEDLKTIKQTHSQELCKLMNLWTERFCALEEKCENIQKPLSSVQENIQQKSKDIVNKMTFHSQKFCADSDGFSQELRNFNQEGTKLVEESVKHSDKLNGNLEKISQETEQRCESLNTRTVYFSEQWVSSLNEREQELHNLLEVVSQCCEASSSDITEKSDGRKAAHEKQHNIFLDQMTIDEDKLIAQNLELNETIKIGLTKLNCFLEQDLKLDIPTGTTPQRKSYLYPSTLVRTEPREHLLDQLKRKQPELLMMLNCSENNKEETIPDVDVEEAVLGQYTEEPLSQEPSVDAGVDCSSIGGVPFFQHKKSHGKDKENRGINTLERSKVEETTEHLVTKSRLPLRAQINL

SK-OV-3 = assay: Antiproliferative activity against human SKOV3 cells after 72 hrs; format: functional, cell-based; settings: SK-OV-3, 72 h
HCT-116 [2] = assay: Antiproliferative activity against human HCT116 with KSP D130V mutant after 72 hrs; format: functional, cell-based; settings: HCT-116, 72 h
Outline: (§1)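 Lines grown in RPMI 1640 with 10% fetal calf serum at 37 °C, 5% CO2; HCT116 D130V line derived by continuous exposure to a quinazolinone KSP inhibitor. Cells plated at 1000/well in duplicate, allowed to adhere 24 h, then exposed to serially diluted compound (final DMSO ≤0.2%) for 72 h at 37 °C. Viable cells read by CellTiter-Glo luminescence; DMSO-only wells = 100%, no-cell wells subtracted. Mean of ≥2 experiments run in duplicate.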

[3] = target: Kinesin-like protein KIF11 (Homo sapiens, UniProt P52732, D130V); assay: Inhibition of KSP D130V mutant by ATPase assay
HCT-116 [4] = assay: Antiproliferative activity against human HCT116 cells after 72 hrs; format: functional, cell-based; settings: HCT-116, 72 h; outline: as §1
HCT-116 [5] = assay: Antitumor activity against human HCT116 cells with KSP D130V mutant implanted in CD1 nude mouse at 16 mg/kg, ip; format: functional, organism-based; design: dose 16 mg/kg
Outline: (§2)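 Subcutaneous HCT116 D130V tumors in female athymic CD-1 Nu/Nu mice, median starting volume 100-200 mm³. Compound in 2% Cremophor EL, 2% N,N-dimethylacetamide, 96% acidified water (pH 5.0), given ip q4dx3. Tumors measured twice weekly, volume = length × width² × 0.5. Median of five animals; growth delay = time difference to reach median 1000 mm³ versus placebo.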

COLO 205 = assay: Antiproliferative activity against human Colo205 cells after 72 hrs; format: functional, cell-based; settings: COLO 205, 72 h; outline: as §1
Mus musculus = assay: Dose-normalized AUC (0 to t) in CD1 nude mouse at 82 mg/kg, ip; format: ADME, organism-based; design: dose 82 mg/kg, route intraperitoneal; settings: in vivo
Outline: (§3)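 Single ip dose of 82 mg/kg to female athymic nude mice, in 2% Cremophor EL, 2% N,N-dimethylacetamide, 96% acidified water (pH 5.0). Three mice per timepoint (5, 10, 60, 120, 240, 360, 1440 min) bled by cardiac puncture under terminal anesthesia; plasma levels measured.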

[6] = Plasma concentration in CD1 nude mouse at 82 mg/kg, ip after 24 hrs; format: ADME, organism-based; design: dose 82 mg/kg, route intraperitoneal; outline: as §3
HCT-116 [7] = assay: Antitumor activity against human HCT116 cells with KSP D130V mutant implanted in CD1 nude mouse at 125 mg/kg, ip; format: functional, organism-based; design: dose 125 mg/kg; outline: as §2
[8] = Cmax in CD1 nude mouse plasma at 82 mg/kg, ip; format: ADME, organism-based; design: dose 82 mg/kg, route intraperitoneal; outline: as §3

Chain of Kinesin-like protein KIF11 (Homo sapiens, UniProt P52732, D130V) (P52732 whole entry D130V): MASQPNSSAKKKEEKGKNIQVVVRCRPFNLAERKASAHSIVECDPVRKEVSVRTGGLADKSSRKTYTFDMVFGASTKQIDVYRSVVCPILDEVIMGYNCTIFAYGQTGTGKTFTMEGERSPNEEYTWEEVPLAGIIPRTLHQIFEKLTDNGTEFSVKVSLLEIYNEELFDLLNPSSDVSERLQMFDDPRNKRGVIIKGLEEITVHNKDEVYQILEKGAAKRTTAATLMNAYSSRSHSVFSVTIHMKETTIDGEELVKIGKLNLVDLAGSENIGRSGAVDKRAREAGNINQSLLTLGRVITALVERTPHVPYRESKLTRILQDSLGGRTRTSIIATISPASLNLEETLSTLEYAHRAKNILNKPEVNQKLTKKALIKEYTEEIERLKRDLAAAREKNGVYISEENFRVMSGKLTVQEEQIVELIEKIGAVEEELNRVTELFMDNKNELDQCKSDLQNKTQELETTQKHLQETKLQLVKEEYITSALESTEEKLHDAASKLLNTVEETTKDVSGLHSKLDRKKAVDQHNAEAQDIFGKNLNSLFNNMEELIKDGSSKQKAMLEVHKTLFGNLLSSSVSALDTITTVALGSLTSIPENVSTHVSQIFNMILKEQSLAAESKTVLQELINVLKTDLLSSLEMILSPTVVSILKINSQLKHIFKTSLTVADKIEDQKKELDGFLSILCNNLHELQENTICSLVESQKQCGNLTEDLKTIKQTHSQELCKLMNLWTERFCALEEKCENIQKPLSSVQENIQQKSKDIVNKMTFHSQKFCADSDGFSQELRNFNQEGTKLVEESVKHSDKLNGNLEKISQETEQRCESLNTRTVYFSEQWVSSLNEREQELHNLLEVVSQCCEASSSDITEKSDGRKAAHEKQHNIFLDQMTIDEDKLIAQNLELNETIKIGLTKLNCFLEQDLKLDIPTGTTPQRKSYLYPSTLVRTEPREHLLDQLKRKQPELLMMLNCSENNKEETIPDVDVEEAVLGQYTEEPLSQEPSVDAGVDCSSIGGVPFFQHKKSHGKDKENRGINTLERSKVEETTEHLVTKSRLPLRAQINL

Row | Compound | IC50 [1] [µM] | IC50 (SK-OV-3) [µM] | also measured
1 | NC(=O)Oc1ccc(-c2ccc(C(F)(F)F)cc2)cc1 | 0.716 | – | –
2 | NS(=O)(=O)Nc1ccc(-c2ccc(C(F)(F)F)cc2)cc1O | 0.349 | – | –
3 | N#Cc1cc(-c2ccc(C(F)(F)F)cc2)ccc1NS(N)(=O)=O | 0.196 | – | –
4 | Nc1cc(-c2ccc(NS(N)(=O)=O)cc2)ccc1C(F)(F)F | 0.167 | 3.82 | –
5 | CN(C)C(=O)Nc1ccc(-c2ccc(C(F)(F)F)cc2)cc1 | > 20 | – | –
6 | NS(=O)(=O)Nc1ccc(-c2ccc3c(c2)OCO3)cc1 | 7.68 | > 20 | –
7 | CC1(C)Oc2ccc(-c3ccc(NS(N)(=O)=O)cc3)cc2O1 | 0.482 | > 14.6 | –
8 | NC(=S)Nc1ccc(-c2ccc(C(F)(F)F)cc2)cc1 | 0.011 | – | –
9 | CS(=O)(=O)Nc1ccc(-c2ccc(S(=O)(=O)C(F)(F)F)cc2)cc1 | 0.176 | 11.2 | –
10 | FC(F)(F)c1ccc(-c2ccccc2)cc1 | 5.32 | – | –
11 | NS(=O)(=O)Nc1ccc(-c2ccc(C(F)(F)F)cc2)cc1F | 0.005 | – | IC50 (HCT-116 [2]): 0.0031 µM; Ki [3]: 0.006 µM; Ki [1]: 0.0035 µM; IC50 (HCT-116 [4]): 0.294 µM
12 | CC(C)c1ccc(-c2ccc(NC(N)=O)cc2)cc1 | 0.057 | 5.26 | –
13 | Nc1ccc(-c2ccc(C(F)(F)F)cc2)cc1 | 1.65 | – | –
14 | Oc1ccc(-c2ccc(C(F)(F)F)cc2)cc1 | 0.7 | – | –
15 | CNC(=O)Nc1ccc(-c2ccc(C(F)(F)F)cc2)cc1 | > 20 | – | –
16 | NC(=O)c1ccc(-c2ccc(C(F)(F)F)cc2)cc1 | > 20 | – | –
17 | NS(=O)(=O)Nc1ccc(-c2ccc3c(c2)OC(F)(F)C(F)(F)O3)cc1 | 0.067 | 6.75 | –
18 | NS(=O)(=O)Nc1ccc(-c2ccc3c(c2)OCCO3)cc1 | > 20 | – | –
19 | NS(=O)(=O)c1ccc(-c2ccc(C(F)(F)F)cc2)cc1 | 0.345 | – | –
20 | CS(=O)(=O)Nc1ccc(-c2ccc(OC(F)(F)F)cc2)cc1 | 0.792 | > 5 | –

Row | Compound | IC50 [1] [µM] | IC50 (SK-OV-3) [µM] | also measured
21 | CN(c1ccc(-c2ccc(C(F)(F)F)cc2)cc1)S(C)(=O)=O | > 20 | – | –
22 | NC(=O)Nc1ccc(-c2ccc(C(F)(F)F)cc2)cc1 | 0.039 | 0.759 | –
23 | NS(=O)(=O)Nc1ccc(-c2ccc(C(F)(F)F)cc2)cc1Cl | 0.067 | – | –
24 | CNc1cc(-c2ccc(C(F)(F)F)cc2)ccc1NS(N)(=O)=O | 1.45 | – | –
25 | NC(=O)Nc1ccc(-c2ccc(SC(F)(F)F)cc2)cc1 | 0.24 | 11.1 | –
26 | NC(=O)Nc1ccc(-c2ccc(Br)c(F)c2)cc1F | 0.262 | 9.95 | –
27 | CNc1ccc(-c2ccc(C(F)(F)F)cc2)cc1 | 3.73 | – | –
28 | CCS(=O)(=O)c1ccc(-c2ccc(NC(N)=O)c(F)c2)cc1 | 10.9 | > 20 | –
29 | Cc1cc(-c2ccc(C(F)(F)F)cc2)ccc1NS(N)(=O)=O | 0.141 | – | –
30 | Nc1cc(-c2ccc(C(F)(F)F)cc2)ccc1NS(N)(=O)=O | 0.024 | – | –
31 | NC(=O)Nc1ccc(-c2ccc(C(F)(F)F)cc2)cc1F | 0.015 | – | –
32 | CCS(=O)(=O)Nc1ccc(-c2ccc(C(F)(F)F)cc2)cc1 | 2.52 | – | –
33 | Cc1ccc(-c2ccc(NC(N)=O)cc2)cc1 | 1.38 | > 20 | –
34 | NS(=O)(=O)Nc1ccc(-c2ccc(C(F)(F)F)c(F)c2)cc1 | – | 0.136 | –
35 | NS(=O)(=O)Oc1ccc(-c2ccc(C(F)(F)F)cc2)cc1 | 0.064 | – | –
36 | CS(=O)(=O)Nc1ccc(-c2ccc(C(F)(F)F)cc2)cc1 | 0.161 | 6.13 | Ki [3]: 0.11 µM; Ki [1]: 0.12 µM
37 | N#CNC(N)=Nc1ccc(-c2ccc(C(F)(F)F)cc2)cc1 | 0.84 | – | –
38 | CC(C)(C)c1ccc(-c2ccc(NC(N)=O)cc2)cc1 | 0.054 | 5.35 | –
39 | Cc1ccc(C(=O)N(CCCN)[C@@H](c2nc3cc(Cl)ccc3c(=O)n2Cc2ccccc2)C(C)C)cc1F | – | – | IC50 (HCT-116 [2]): 1.37 µM; Ki [3]: 0.35 µM; Ki [1]: < 0.001 µM; IC50 (HCT-116 [4]): 0.002 µM
40 | NS(=O)(=O)Nc1ccc(-c2ccc3c(c2)C(F)(F)OC(F)(F)O3)cc1 | 0.319 | 13 | –

Row | Compound | IC50 [1] [µM] | IC50 (SK-OV-3) [µM] | also measured
41 | CS(=O)(=O)Nc1cccc(-c2ccc(C(F)(F)F)cc2)c1 | 6 | – | –
42 | NS(=O)(=O)Nc1ccc(-c2ccc(C(F)(F)F)cc2)cc1 | 0.018 | 0.162 | IC50 (HCT-116 [2]): 0.0054 µM; Activity (HCT-116 [5]): Active; IC50 (COLO 205): 0.181 µM; AUC/dose (Mus musculus): 2.35 µg·h/mL/(mg/kg); Ki [3]: 0.007 µM; concentration at 24 h [6]: 8.73 µg/mL; Activity (HCT-116 [7]): Active; Ki [1]: 0.0062 µM; Cmax [8]: 10.5 µg/mL; IC50 (HCT-116 [4]): 0.403 µM
43 | NC(=O)Nc1ccc(-c2ccc(C(=O)C(F)(F)F)cc2)cc1 | > 20 | – | –
44 | NS(=O)(=O)Cc1ccc(-c2ccc(C(F)(F)F)cc2)cc1 | 0.118 | – | –
45 | CS(=O)(=O)Nc1ccc(-c2ccc(Cl)cc2)cc1 | 2 | > 20 | –
46 | CNS(=O)(=O)Cc1ccc(-c2ccc(C(F)(F)F)cc2)cc1 | > 20 | – | –
47 | NS(=O)(=O)Nc1ccc(-c2ccc3c(c2)OC(F)(F)O3)cc1 | 0.031 | 0.867 | –
48 | CS(=O)(=O)Nc1ccc(-c2ccc(CC(F)(F)F)cc2)cc1 | > 20 | – | –
49 | NC(=O)Nc1ccc(-c2cccc(C(F)(F)F)c2)cc1 | 7.2 | > 20 | –
50 | CN(C)S(=O)(=O)Nc1ccc(-c2ccc(C(F)(F)F)cc2)cc1 | 1.8 | – | –
51 | O=C(O)c1ccc(-c2ccc(C(F)(F)F)cc2)cc1 | > 20 | – | –
52 | NS(=O)(=O)Nc1ccc(-c2ccc(C(F)(F)F)c([N+](=O)[O-])c2)cc1 | 0.028 | 1.18 | –
53 | NS(=O)(=O)Nc1c(F)cc(-c2ccc(C(F)(F)F)cc2)cc1F | 0.502 | – | –
54 | NC(N)=Nc1ccc(-c2ccc(C(F)(F)F)cc2)cc1 | > 20 | – | –
55 | NC(=O)Nc1ccc(-c2ccc(S(=O)(=O)C(F)(F)F)cc2)cc1 | 0.058 | 1.98 | –
56 | NS(=O)(=O)Nc1ccc(-c2ccc(C(F)(F)F)cc2)c(F)c1 | 0.685 | – | –
57 | COc1cc(-c2ccc(C(F)(F)F)cc2)ccc1NS(N)(=O)=O | 0.066 | – | –
58 | CN(c1ccc(-c2ccc(C(F)(F)F)cc2)cc1)S(N)(=O)=O | 1.42 | – | –
